From ChEMBL document CHEMBL5724801, “EUbOPEN Chemogenomics Library - Multiplex” (2024)
Several values for one entry are separate records, joined by “and”; a condition that tells them apart may be missing. Equal values may be shown once.

What was measured:
U2OS = assay: Multiplex assay against U2OS; type: toxicity, cell-based; settings: human
How it was run: (§1)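 At seeding, live cells were stained with Hoechst33342, BioTracker Green Microtubule Cytoskeleton Dye, MitoTracker Red and Annexin V Alexa Fluor 680. After compound addition they were imaged on a CQ1 microscope at 37°C and 5% CO2, and CellPathfinder machine-learning gating sorted them into Hoechst high-intensity objects or normal cells, with normal cells further split into healthy, pyknosed or fragmented nuclei and pyknosed cells into mitotic or apoptotic. Tubulin, mitochondrial-mass and membrane-permeability phenotypes are given as per cents of cells with healthy nuclei.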

Fibroblast = assay: Multiplex assay against human fibroblast; type: toxicity, cell-based; how it was run: as §1
[1] = 12 h, 1 µM, compound concentration 1 uM
[2] = 12 h, 10 µM, compound concentration 10 uM
[3] = 24 h, 1 µM, compound concentration 1 uM
[4] = 24 h, 10 µM, compound concentration 10 uM
[5] = 48 h, 1 µM, compound concentration 1 uM
[6] = 48 h, 10 µM, compound concentration 10 uM

O=C(O)C(F)(F)F.O=C1NC(=O)/C(=C/c2c[nH]c(=O)c(-c3ccc(N4CCNCC4)nc3)c2)S1
Population Apoptotic (%) (U2OS; [1]): 42.86% and 38.46%
Population Fragmented Nuclei (%) (U2OS; [1]): 1.89% and 1.93%
Population Healthy Nuclei (%) (U2OS; [1]): 92.45% and 85.51%
Population Hoechst High Intensity Objects (%) (U2OS; [1]): 0%
Population Membrane Permeable-Phenotype (%) (U2OS; [1]): 0.29% and 4.52%
Population Mitochondria Different-Phenotype (%) (U2OS; [1]): 0.29% and 6.21%
Population Mitotic Cells (%) (U2OS; [1]): 57.14% and 61.54%
Population Normal (%) (U2OS; [1]): 100%
Population Pyknosed Nuclei (%) (U2OS; [1]): 5.66% and 12.56%
Population Tubulin-Different-Phenotype (%) (U2OS; [1]): 0.58% and 2.82%
Total Cell Count (U2OS; [1]): 371 and 207
Population Apoptotic (%) (U2OS; [2]): 25% and 60%
Population Fragmented Nuclei (%) (U2OS; [2]): 1.57% and 2.75%
Population Healthy Nuclei (%) (U2OS; [2]): 90.03% and 86.26%
Population Hoechst High Intensity Objects (%) (U2OS; [2]): 0%
Population Membrane Permeable-Phenotype (%) (U2OS; [2]): 2.62% and 4.46%
Population Mitochondria Different-Phenotype (%) (U2OS; [2]): 0.29% and 5.73%
Population Mitotic Cells (%) (U2OS; [2]): 75% and 40%
Population Normal (%) (U2OS; [2]): 100%
Population Pyknosed Nuclei (%) (U2OS; [2]): 8.4% and 10.99%
Population Tubulin-Different-Phenotype (%) (U2OS; [2]): 1.17% and 1.27%
Total Cell Count (U2OS; [2]): 381 and 182
Population Apoptotic (%) (U2OS; [3]): 38.46% and 27.27%
Population Fragmented Nuclei (%) (U2OS; [3]): 0.79% and 0.38%
Population Healthy Nuclei (%) (U2OS; [3]): 94.08% and 86.92%
Population Hoechst High Intensity Objects (%) (U2OS; [3]): 0%
Population Membrane Permeable-Phenotype (%) (U2OS; [3]): 0.42% and 3.98%
Population Mitochondria Different-Phenotype (%) (U2OS; [3]): 0.21% and 3.98%
Population Mitotic Cells (%) (U2OS; [3]): 61.54% and 72.73%
Population Normal (%) (U2OS; [3]): 100%
Population Pyknosed Nuclei (%) (U2OS; [3]): 5.13% and 12.69%
Population Tubulin-Different-Phenotype (%) (U2OS; [3]): 0.42% and 1.33%
Total Cell Count (U2OS; [3]): 507 and 260
Population Apoptotic (%) (U2OS; [4]): 40.62% and 57.89%
Population Fragmented Nuclei (%) (U2OS; [4]): 2.9% and 4.85%
Population Healthy Nuclei (%) (U2OS; [4]): 90.91% and 86.78%
Population Hoechst High Intensity Objects (%) (U2OS; [4]): 0%
Population Membrane Permeable-Phenotype (%) (U2OS; [4]): 3.19% and 4.06%
Population Mitochondria Different-Phenotype (%) (U2OS; [4]): 0.21% and 4.57%
Population Mitotic Cells (%) (U2OS; [4]): 59.38% and 42.11%
Population Normal (%) (U2OS; [4]): 100%
Population Pyknosed Nuclei (%) (U2OS; [4]): 6.19% and 8.37%
Population Tubulin-Different-Phenotype (%) (U2OS; [4]): 1.49% and 0.51%
Total Cell Count (U2OS; [4]): 517 and 227
Population Apoptotic (%) (U2OS; [5]): 51.47% and 41.86%
Population Fragmented Nuclei (%) (U2OS; [5]): 2% and 1.49%
Population Healthy Nuclei (%) (U2OS; [5]): 90.84% and 89.38%
Population Hoechst High Intensity Objects (%) (U2OS; [5]): 0%
Population Membrane Permeable-Phenotype (%) (U2OS; [5]): 0.93% and 3.09%
Population Mitochondria Different-Phenotype (%) (U2OS; [5]): 0.12% and 2.14%
Population Mitotic Cells (%) (U2OS; [5]): 48.53% and 58.14%
Population Normal (%) (U2OS; [5]): 100%
Population Pyknosed Nuclei (%) (U2OS; [5]): 7.16% and 9.13%
Population Tubulin-Different-Phenotype (%) (U2OS; [5]): 1.04% and 1.66%
Total Cell Count (U2OS; [5]): 950 and 471
Population Apoptotic (%) (U2OS; [6]): 38.82% and 45.95%
Population Fragmented Nuclei (%) (U2OS; [6]): 2.93% and 2.98%
Population Healthy Nuclei (%) (U2OS; [6]): 88.48% and 87.84%
Population Hoechst High Intensity Objects (%) (U2OS; [6]): 0.1% and 0%
Population Membrane Permeable-Phenotype (%) (U2OS; [6]): 1.48% and 3.39%
Population Mitochondria Different-Phenotype (%) (U2OS; [6]): 0% and 1.98%
Population Mitotic Cells (%) (U2OS; [6]): 61.18% and 54.05%
Population Normal (%) (U2OS; [6]): 99.9% and 100%
Population Pyknosed Nuclei (%) (U2OS; [6]): 8.59% and 9.18%
Population Tubulin-Different-Phenotype (%) (U2OS; [6]): 0.68% and 1.69%
Total Cell Count (U2OS; [6]): 991 and 403
Population Apoptotic (%) (Fibroblast; [1]): 11.76% and 21.95%
Population Fragmented Nuclei (%) (Fibroblast; [1]): 12.02% and 8.21%
Population Healthy Nuclei (%) (Fibroblast; [1]): 60.11% and 70.77%
Population Hoechst High Intensity Objects (%) (Fibroblast; [1]): 0%
Population Membrane Permeable-Phenotype (%) (Fibroblast; [1]): 3.64% and 0%
Population Mitochondria Different-Phenotype (%) (Fibroblast; [1]): 8.18% and 7.25%
Population Mitotic Cells (%) (Fibroblast; [1]): 88.24% and 78.05%
Population Normal (%) (Fibroblast; [1]): 100%
Population Pyknosed Nuclei (%) (Fibroblast; [1]): 27.87% and 21.03%
Population Tubulin-Different-Phenotype (%) (Fibroblast; [1]): 8.18% and 12.32%
Total Cell Count (Fibroblast; [1]): 183 and 195
Population Apoptotic (%) (Fibroblast; [2]): 13.51% and 16.13%
Population Healthy Nuclei (%) (Fibroblast; [2]): 62.9% and 80.28%
Population Hoechst High Intensity Objects (%) (Fibroblast; [2]): 0%
Population Membrane Permeable-Phenotype (%) (Fibroblast; [2]): 5.98% and 3.51%
Population Mitochondria Different-Phenotype (%) (Fibroblast; [2]): 4.27% and 11.7%
Population Mitotic Cells (%) (Fibroblast; [2]): 86.49% and 83.87%
Population Normal (%) (Fibroblast; [2]): 100%
Population Pyknosed Nuclei (%) (Fibroblast; [2]): 19.89% and 14.55%
Total Cell Count (Fibroblast; [2]): 186 and 213
Population Apoptotic (%) (Fibroblast; [3]): 10.42% and 17.86%
Population Fragmented Nuclei (%) (Fibroblast; [3]): 12.43% and 7.25%
Population Healthy Nuclei (%) (Fibroblast; [3]): 61.62% and 78.24%
Population Hoechst High Intensity Objects (%) (Fibroblast; [3]): 0%
